Measured values from ChEMBL document CHEMBL1132328, “4-Hydroxy-1-[2-(4-hydroxyphenoxy)ethyl]-4-(4-methylbenzyl)piperidine: a novel, potent, and selective NR1/2B NMDA receptor antagonist” (J Med Chem, 1999).

Columns and labels:
Rattus = experiment: Inhibition of voltage -gated K+ currents was measured by whole cell voltage clamp recordings from dissociated rat superior cervical ganglion neurons at 10 uM; type: functional
Method in brief: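 SCG neurons from 1–4-day-old rat pups, recorded 24–48 h after plating. Whole-cell clamp held at -60 mV; 30-ms steps to +50 mV. Bath solution Hepes/glucose pH 7.4; pipette solution KCl/K-aspartate/EGTA pH 7.3. Compound diluted from 10 mM DMSO stock and applied by local perfusion after control responses. Result given as percent inhibition of sustained K+ current.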

[1] = biological target: Glutamate NMDA receptor; Grin1/Grin2b (Rattus norvegicus, UniProt P35439+Q00960); experiment: In vitro inhibitory concentration against NMDA responses at NR1A/2B receptors expressed in Xenopus oocytes; type: functional, cell-based, Oocyte
Method in brief: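 Two-electrode voltage clamp of oocytes expressing cloned NR1A/2B, held at -70 mV in Ca2+-free Ringer (BaCl2 1.8 mM, Hepes 5 mM, pH 7.4). Drugs in DMSO (0.1–1% final) applied by bath perfusion. IC50 from partial 3–5-point concentration-inhibition curves fitted with residual minimum fixed at 0.15. Mean ± SE.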

[2] = biological target: T1, Adrenergic receptor alpha-1 (Rattus norvegicus, UniProt P15823+P23944+P43140); experiment: Affinity for alpha-1 adrenergic receptor in rat was determined by [3H]- prazosin binding assay
T1 sequence (P15823 whole entry): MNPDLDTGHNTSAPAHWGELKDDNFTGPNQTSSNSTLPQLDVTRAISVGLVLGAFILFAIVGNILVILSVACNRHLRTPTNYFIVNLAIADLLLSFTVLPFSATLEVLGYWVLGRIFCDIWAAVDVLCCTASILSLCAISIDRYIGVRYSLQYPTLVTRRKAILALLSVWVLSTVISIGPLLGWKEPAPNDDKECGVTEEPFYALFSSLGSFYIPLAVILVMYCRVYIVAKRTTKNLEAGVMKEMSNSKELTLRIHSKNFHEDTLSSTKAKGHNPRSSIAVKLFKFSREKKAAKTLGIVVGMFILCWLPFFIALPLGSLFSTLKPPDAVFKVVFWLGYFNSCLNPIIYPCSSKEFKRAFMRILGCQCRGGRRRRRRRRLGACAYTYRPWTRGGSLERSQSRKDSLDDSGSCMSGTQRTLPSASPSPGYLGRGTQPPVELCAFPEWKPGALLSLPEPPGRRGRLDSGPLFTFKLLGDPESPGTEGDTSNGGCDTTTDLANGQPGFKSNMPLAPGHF
T1 sequence (P23944 whole entry): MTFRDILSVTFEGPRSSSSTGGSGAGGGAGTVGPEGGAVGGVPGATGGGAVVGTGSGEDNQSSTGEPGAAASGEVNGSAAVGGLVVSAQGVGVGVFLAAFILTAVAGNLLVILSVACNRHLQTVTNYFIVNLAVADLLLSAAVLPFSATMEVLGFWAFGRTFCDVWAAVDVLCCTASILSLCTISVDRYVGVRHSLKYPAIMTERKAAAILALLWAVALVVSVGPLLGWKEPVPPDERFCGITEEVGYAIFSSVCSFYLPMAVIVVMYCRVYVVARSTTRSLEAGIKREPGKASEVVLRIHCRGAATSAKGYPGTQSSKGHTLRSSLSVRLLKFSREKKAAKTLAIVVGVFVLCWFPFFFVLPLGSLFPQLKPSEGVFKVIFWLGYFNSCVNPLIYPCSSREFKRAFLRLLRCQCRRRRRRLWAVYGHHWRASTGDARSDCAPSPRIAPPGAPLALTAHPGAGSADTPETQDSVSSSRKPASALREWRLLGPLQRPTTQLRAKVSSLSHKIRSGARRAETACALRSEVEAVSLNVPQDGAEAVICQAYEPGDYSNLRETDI
T1 sequence (P43140 whole entry): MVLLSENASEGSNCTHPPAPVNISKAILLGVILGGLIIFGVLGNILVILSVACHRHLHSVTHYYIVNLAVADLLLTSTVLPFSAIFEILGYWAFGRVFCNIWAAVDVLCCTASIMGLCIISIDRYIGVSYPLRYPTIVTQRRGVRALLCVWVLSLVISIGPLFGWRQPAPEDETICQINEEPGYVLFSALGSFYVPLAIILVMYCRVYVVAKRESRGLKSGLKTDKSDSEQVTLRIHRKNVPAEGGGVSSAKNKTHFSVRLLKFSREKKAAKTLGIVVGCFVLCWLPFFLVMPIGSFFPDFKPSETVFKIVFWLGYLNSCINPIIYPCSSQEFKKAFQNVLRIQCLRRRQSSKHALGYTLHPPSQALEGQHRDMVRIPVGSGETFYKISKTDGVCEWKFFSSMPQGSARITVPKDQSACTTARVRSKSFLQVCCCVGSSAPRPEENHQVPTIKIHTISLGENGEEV
Method in brief: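 Rat cortex membranes (sucrose/Tris homogenate, washed three times in 140 mM NaCl/5 mM MgCl2/50 mM Tris-HCl pH 7.4) incubated with 0.8 nM [3H]prazosin for 60 min at room temperature. Test compounds at nine concentrations in duplicate, 1% DMSO final. Nonspecific binding defined with phentolamine. Reaction stopped by filtration through GF/B filters, then scintillation counting. IC50 from a sigmoidal fit.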

[3] = biological target: Glutamate NMDA receptor; Grin1/Grin2a (Rattus norvegicus, UniProt P35439+Q00959); experiment: In vitro inhibitory concentration against NMDA responses at cloned NR1A/2A receptors expressed in Xenopus oocytes; type: functional, cell-based, Oocyte
Mus musculus = organism: Mus musculus; experiment: ED50 value was calculated by mouse electric shock assay (MES).; type: functional
Method in brief: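 Anticonvulsant testing in mice by maximal electroshock. Compounds dissolved in 0.05 M Tris and given iv. Seizure protection tested at peak activity, 2 min after dosing.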

[4] = biological target: Glutamate NMDA receptor; Grin1/Grin2c (Rattus norvegicus, UniProt P35439+Q00961); experiment: In vitro inhibitory concentration against NMDA responses at NR1A/2C receptors expressed in Xenopus oocytes; type: functional, cell-based, Oocyte
Glutamate NMDA receptor; Grin1/Grin2c, sequence (Q00961 whole entry, other chains not shown): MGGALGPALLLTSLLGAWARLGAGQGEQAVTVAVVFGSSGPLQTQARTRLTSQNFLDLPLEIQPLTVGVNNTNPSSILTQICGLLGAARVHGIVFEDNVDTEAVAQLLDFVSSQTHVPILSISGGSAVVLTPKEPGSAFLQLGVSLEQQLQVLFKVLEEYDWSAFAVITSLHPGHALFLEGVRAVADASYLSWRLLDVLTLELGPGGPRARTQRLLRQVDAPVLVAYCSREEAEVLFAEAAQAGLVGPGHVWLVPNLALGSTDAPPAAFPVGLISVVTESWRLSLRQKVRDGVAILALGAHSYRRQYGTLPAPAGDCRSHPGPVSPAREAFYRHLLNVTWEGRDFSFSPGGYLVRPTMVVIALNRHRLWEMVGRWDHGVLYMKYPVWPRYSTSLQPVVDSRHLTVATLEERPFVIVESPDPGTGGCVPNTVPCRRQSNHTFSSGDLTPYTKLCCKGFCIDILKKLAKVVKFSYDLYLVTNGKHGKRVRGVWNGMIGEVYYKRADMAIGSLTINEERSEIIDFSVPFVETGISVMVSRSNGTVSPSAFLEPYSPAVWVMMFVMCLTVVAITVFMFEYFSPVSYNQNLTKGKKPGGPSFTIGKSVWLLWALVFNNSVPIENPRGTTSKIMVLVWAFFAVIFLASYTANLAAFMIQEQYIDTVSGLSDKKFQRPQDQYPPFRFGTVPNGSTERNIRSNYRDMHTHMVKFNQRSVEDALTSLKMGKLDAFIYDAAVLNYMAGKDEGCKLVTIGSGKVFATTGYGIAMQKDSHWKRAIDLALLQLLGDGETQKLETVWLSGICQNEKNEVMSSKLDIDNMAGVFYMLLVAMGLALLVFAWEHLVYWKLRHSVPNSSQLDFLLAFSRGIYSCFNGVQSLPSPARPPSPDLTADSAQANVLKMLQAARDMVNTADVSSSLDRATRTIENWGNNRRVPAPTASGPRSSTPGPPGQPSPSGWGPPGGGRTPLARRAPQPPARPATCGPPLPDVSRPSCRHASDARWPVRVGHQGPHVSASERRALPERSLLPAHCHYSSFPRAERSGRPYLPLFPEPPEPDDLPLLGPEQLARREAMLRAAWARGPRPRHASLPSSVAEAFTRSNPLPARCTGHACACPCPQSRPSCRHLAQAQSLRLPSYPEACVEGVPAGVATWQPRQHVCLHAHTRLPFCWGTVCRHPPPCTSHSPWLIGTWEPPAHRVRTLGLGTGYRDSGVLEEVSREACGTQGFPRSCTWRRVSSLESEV

Glutamate NMDA receptor; Grin1/Grin2b, sequence (Q00960 whole entry, other chains not shown, the tested form may be a part): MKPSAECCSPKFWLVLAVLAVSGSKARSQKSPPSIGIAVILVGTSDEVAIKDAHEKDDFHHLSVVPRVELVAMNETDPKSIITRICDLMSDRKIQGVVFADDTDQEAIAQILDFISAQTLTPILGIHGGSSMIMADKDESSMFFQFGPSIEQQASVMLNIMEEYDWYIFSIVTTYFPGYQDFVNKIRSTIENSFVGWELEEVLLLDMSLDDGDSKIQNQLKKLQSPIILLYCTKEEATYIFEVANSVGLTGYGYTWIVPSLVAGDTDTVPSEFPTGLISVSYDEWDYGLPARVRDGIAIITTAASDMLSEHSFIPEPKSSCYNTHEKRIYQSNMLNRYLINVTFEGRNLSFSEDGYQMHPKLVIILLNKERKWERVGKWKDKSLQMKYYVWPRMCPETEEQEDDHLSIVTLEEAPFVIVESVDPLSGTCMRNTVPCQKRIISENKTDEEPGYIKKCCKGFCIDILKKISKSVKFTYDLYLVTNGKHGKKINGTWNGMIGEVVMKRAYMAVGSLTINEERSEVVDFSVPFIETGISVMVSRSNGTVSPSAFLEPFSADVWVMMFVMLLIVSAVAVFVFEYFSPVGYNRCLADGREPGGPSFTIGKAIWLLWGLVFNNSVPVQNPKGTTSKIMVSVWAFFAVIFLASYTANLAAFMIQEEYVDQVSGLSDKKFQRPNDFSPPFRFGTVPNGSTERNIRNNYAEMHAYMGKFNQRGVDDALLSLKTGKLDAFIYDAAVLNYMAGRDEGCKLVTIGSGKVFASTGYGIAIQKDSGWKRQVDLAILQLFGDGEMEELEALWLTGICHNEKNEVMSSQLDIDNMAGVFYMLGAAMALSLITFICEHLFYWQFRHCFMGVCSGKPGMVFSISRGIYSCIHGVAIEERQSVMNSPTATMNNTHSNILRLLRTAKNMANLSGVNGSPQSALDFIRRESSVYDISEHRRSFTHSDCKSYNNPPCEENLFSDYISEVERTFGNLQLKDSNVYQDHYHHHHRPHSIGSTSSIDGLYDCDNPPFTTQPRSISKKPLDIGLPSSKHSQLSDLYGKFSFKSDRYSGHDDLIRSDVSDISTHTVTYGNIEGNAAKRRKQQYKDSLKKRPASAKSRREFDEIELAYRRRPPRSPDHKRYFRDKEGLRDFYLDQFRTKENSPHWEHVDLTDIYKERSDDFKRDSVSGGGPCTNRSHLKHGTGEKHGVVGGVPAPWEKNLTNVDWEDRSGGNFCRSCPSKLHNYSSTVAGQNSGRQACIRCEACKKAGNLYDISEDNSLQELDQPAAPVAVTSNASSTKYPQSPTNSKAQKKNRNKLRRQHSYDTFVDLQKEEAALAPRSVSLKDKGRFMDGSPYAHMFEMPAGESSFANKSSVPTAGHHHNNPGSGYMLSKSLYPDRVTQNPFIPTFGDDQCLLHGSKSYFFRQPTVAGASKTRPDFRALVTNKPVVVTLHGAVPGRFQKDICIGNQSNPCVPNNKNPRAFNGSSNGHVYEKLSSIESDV
Glutamate NMDA receptor; Grin1/Grin2a, sequence (Q00959 whole entry, other chains not shown): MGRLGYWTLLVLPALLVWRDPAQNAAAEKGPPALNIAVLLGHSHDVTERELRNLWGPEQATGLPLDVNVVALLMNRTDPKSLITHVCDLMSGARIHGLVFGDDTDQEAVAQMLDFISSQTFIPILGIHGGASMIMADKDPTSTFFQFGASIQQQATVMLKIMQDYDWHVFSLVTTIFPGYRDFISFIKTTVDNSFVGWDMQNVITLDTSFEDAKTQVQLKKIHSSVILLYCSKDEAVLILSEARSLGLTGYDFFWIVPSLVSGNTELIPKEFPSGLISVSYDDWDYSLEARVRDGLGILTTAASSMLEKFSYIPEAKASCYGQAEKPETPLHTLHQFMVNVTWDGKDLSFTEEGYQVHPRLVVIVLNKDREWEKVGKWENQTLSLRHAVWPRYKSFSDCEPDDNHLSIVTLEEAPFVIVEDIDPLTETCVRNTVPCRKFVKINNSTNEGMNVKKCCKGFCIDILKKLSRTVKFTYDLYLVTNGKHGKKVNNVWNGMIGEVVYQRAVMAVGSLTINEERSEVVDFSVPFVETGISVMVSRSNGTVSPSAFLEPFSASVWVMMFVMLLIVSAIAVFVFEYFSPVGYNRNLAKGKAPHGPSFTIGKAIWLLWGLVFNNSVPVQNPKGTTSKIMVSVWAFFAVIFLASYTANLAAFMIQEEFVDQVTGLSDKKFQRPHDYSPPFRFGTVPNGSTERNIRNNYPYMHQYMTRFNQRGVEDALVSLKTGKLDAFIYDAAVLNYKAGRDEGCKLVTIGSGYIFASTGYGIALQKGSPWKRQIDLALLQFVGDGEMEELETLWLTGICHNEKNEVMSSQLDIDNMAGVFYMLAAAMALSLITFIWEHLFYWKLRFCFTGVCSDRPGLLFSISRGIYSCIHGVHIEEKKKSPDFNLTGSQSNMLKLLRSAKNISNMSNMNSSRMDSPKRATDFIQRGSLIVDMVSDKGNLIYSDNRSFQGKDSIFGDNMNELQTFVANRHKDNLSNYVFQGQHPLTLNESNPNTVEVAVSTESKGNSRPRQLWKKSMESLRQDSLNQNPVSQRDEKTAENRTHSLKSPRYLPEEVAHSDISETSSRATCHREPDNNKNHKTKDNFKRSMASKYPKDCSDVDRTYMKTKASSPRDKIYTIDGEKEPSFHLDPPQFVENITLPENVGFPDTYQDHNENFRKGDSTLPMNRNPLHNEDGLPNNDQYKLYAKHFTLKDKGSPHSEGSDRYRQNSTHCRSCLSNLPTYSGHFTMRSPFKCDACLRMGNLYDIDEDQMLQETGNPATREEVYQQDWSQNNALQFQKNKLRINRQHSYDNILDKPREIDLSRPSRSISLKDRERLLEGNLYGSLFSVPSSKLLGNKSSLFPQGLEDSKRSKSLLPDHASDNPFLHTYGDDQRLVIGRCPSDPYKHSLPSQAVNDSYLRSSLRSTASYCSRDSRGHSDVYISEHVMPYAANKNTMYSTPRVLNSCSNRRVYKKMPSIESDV

IC50 [1] | IC50 [2] | IC50 [3] | IC50 [4] | Compound | inhibition at 10 µM (Rattus) | ED50 (Mus musculus)
1400 nM | 3.3 µM | 100 µM | 100 µM | OC(CN1CCC(Cc2ccc(F)cc2)CC1)c1ccc(Cl)cc1 (configuration not stated) [ELIPRODIL] | 67% | 1 mg/kg
28 nM | 1.8 µM | > 100 µM | > 100 µM | Cc1ccc(CC2CCN(CCOc3ccc(O)cc3)CC2)cc1 | 67% | 0.7 mg/kg
25 nM | 0.47 µM | > 100 µM | > 100 µM | Oc1ccc(OCCN2CCC(Cc3ccccc3)CC2)cc1 | 46% | 2 mg/kg
7700 nM | – | 110 µM | > 100 µM | Oc1ccc(OCCN2CCC(c3ccccc3)CC2)cc1 | – | –
630 nM | 0.82 µM | > 100 µM | > 100 µM | c1ccc(CC2CCN(CCOc3ccccc3)CC2)cc1 | 65% | 2 mg/kg
50 nM | 1.6 µM | 21 µM | > 100 µM | Oc1ccc(OCCN2CCC(Cc3ccc(F)cc3)CC2)cc1 | 53% | 3 mg/kg
43 nM | 27 µM | > 100 µM | > 100 µM | Cc1ccc(CC2(O)CCN(CCOc3ccc(O)cc3)CC2)cc1 | 23% | 1.5 mg/kg
– | 0.22 µM | – | – | C[C@@H]([C@H](O)c1ccc(O)cc1)N1CCC(Cc2ccccc2)CC1 [(R,S)-IFENPRODIL] | 54% | 7 mg/kg
